Results on 13 compounds are retold here after ChEMBL document CHEMBL1138854, “Synthesis and antitumor activity of guanylhydrazones from 6-(2,4-dichloro-5-nitrophenyl)imidazo[2,1-b]thiazoles and 6-pyridylimidazo[2,1-b]thiazoles(1)” (2006).

Where “and” joins values, the source holds several entries; their conditions need not be identical. Equal entries are not always repeated.

The nature of assay [1]: Antitumor activity against renal cell lines of the NCI60 panel. The class given is functional, Homo sapiens. Conditions: for TGI: read-out: pTGI (converted). In outline: (§1)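 Run by NCI in the 60-cell-line panel (details in Supporting Information). Highest concentration 10^-4 M unless noted (one case 10-2.6 M). Values expressed as -log molar concentration giving 50% growth inhibition (pGI50), total cytostasis (pTGI) or 50% cell kill (pLC50); only values >4.00 reported; mean graph midpoint is the calculated panel mean.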

The test system of the next assay is NSCLC. Description: Antitumor activity against NSCLC cell lines of the NCI60 panel. The class given is functional. Conditions: Homo sapiens; for TGI: read-out: pTGI (converted). In outline: as §1
Assay [2] is described as follows: Antitumor activity against leukemia cell lines of the NCI60 panel. In kind it is functional. To be noted: Homo sapiens; for TGI: read-out: pTGI (converted). The gist of the method:
as §1

The nature of assay [3]: Antitumor activity against ovarian cell lines of the NCI60 panel. To be noted: Homo sapiens; for TGI: read-out: pTGI (converted). In kind it is functional. The gist of the method: as §1
Assay [4] can be described thus: Antitumor activity against prostate cell lines of the NCI60 panel. In kind it is functional. Conditions: Homo sapiens; for TGI: read-out: pTGI (converted). The gist of the method:
as §1

Assay [5] can be described thus: Antitumor activity against melanoma cell lines of the NCI60 panel. To be noted: Homo sapiens; for TGI: read-out: pTGI (converted). In kind it is functional. In outline: as §1
Assay [6] is described as follows: Antitumor activity against CNS cell lines of the NCI60 panel. The class given is functional. To be noted: Homo sapiens; for TGI: read-out: pTGI (converted). The gist of the method:
as §1

The nature of assay [7]: Antitumor activity against breast cell lines of the NCI60 panel. In kind it is functional. Conditions: Homo sapiens; for TGI: read-out: pTGI (converted). In outline:
as §1

Assay [8] in a line: Antitumor activity against colon cell lines of the NCI60 panel. To be noted: Homo sapiens; for TGI: read-out: pTGI (converted). In kind it is functional. The gist of the method:
as §1

For orientation: GI50 means the concentration that inhibits growth by half. A lower GI50 goes with greater sensitivity of the cells. For the compound `N=C(N)N/N=C/c1c(-c2ccc(Cl)c([N+](=O)[O-])c2)nc2n1CCS2`, the GI50 in assay [1] (Homo sapiens, renal) is 10 µM; in the assay with NSCLC, 10.5 µM; in assay [2], 3.09 µM; in assay [3] it was 9.77 µM; in assay [4] it was 6.61 µM; in assay [5], 8.32 µM. Moreover, the 50% growth inhibitory concentration (GI50) in assay [6] is 6.92 µM; in assay [7], 11.5 µM; in assay [8], 6.61 µM. The TGI is 38.9 µM with NSCLC; 13.2 µM in [2]; 30.9 µM in [3]; 20.9 µM in [4]; 24 µM in assay [5]; 25.7 µM in assay [6]. The TGI was 27.5 µM in [7] and 17.4 µM in assay [8].
On to `Cc1csc2nc(-c3cc([N+](=O)[O-])c(Cl)cc3Cl)c(/C=N/N=C(N)N)n12`, for which the 50% growth inhibitory concentration (GI50) was 17 µM in assay [1] (Homo sapiens, renal); 17 µM with NSCLC; 2.51 µM in assay [2]; 17 µM in assay [3]; 16.6 µM in assay [4]; 16.2 µM in [5]. Further, the GI50 in assay [6] is 17.8 µM; in assay [7], 15.5 µM; in assay [8], 15.1 µM. Further, the TGI in [1] (Homo sapiens, renal) was 33.1 µM; with NSCLC, 35.5 µM; in [2] it was 25.7 µM; in assay [3] it was 37.2 µM; in assay [4], 35.5 µM; in assay [5] it was 31.6 µM. Besides, the TGI in [6] is 34.7 µM; in [7], 32.4 µM; in assay [8], 33.1 µM.
As for `N=C(N)N/N=C/c1c(-c2cc([N+](=O)[O-])c(Cl)cc2Cl)nc2sccn12`, the concentration for 50% growth inhibition (GI50) is 2 µM in assay [1] (Homo sapiens, renal); 1.78 µM in the assay with NSCLC; 1.45 µM in assay [2]; 1.86 µM in [3]; 2.09 µM in assay [4]; 1.58 µM in [5]. Also, the results for the 50% growth inhibitory concentration (GI50) in [6], in assay [7] and in [8] were 1.55 µM, 2.82 µM and 1.02 µM, respectively. For the same compound, the TGI in the assay with NSCLC was 3.47 µM; in assay [2], 4.27 µM; in assay [3] it was 3.55 µM; in assay [5], 3.02 µM; in assay [6], 3.47 µM; in assay [7] it was 6.03 µM. In addition, the TGI in assay [8] is 2.14 µM.
As to `Cc1cn2c(/C=N/NC(=N)N)c(-c3ccncc3)nc2s1`, the GI50 in assay [1] (Homo sapiens, renal) is 23.4 µM; in the assay with NSCLC, 16.6 µM; in [2], 9.77 µM; in [3] it was 16.6 µM; in assay [4], 17.4 µM; in assay [5] it was 19.5 µM. Moreover, the GI50 is 16.2 µM in [6], 34.7 µM in assay [7] and 15.8 µM in assay [8]. Further, the TGI in assay [1] (Homo sapiens, renal) was 42.7 µM; in the assay on NSCLC, 33.1 µM; in [2] it was 28.2 µM; in assay [3], 34.7 µM; in [4] it was 32.4 µM; in assay [5], 39.8 µM. Further, the TGI in [6] was 30.9 µM; in assay [7], 47.9 µM; in assay [8], 34.7 µM.
For the compound `Cc1sc2nc(-c3cc([N+](=O)[O-])c(Cl)cc3Cl)c(/C=N/NC(=N)N)n2c1C`, the GI50 in assay [1] (Homo sapiens, renal) was 8.71 µM; with NSCLC, 11 µM; in assay [2], 2.09 µM; in assay [3], 5.25 µM; in assay [4] it was 9.12 µM; in assay [5] it was 5.01 µM. For the same compound, the GI50 was 11.2 µM in assay [6], 7.24 µM in assay [7] and 4.27 µM in assay [8]. Further, the TGI was 47.9 µM in the assay with NSCLC; 22.4 µM in [2]; 24 µM in assay [3]; 38 µM in [4]; 16.2 µM in [5]; 67.6 µM in assay [6]. Besides, the TGI is 35.5 µM in [7] and 29.5 µM in assay [8].
In general, LC50 refers to the concentration that kills 50% of the test population. As for `CC(/C=N/NC(=N)N)=N\NC(=N)N` [MITOGUAZONE], in [1], the median lethal concentration (LC50) is 501 µM and 2000 µM. Further, the concentration for 50% growth inhibition (GI50) in assay [1] (Homo sapiens, renal) was 20 µM; with NSCLC, 25.1 µM; in [2] it was 7.94 µM; in [3], 15.8 µM; in assay [4] it was 100 µM; in [5], 39.8 µM. Moreover, the GI50 in [6] is 20 µM; in [7] it was 15.8 µM; in assay [8], 12.6 µM. Moreover, the TGI with NSCLC is 316 µM; in [2], 631 µM; in assay [3] it was 316 µM; in assay [4] it was 1580 µM; in [5] it was 316 µM; in assay [6], 251 µM. In addition, the TGI in [7] is 316 µM; in [8], 501 µM.
Turning to `Cc1cn2c(/C=N/NC(=N)N)c(-c3cccnc3)nc2s1`, the concentration for 50% growth inhibition (GI50) in assay [1] (Homo sapiens, renal) is 9.55 µM; in the assay with NSCLC it was 13.8 µM; in [2], 4.79 µM; in [3] it was 15.8 µM; in assay [4], 6.92 µM; in assay [5], 10.2 µM. For the same compound, the values for the GI50 in [6], in assay [7] and in assay [8] were 12 µM, 7.08 µM and 5.62 µM, respectively. In addition, the TGI in the assay with NSCLC was 36.3 µM; in assay [2], 51.3 µM; in [3], 36.3 µM; in assay [4], 24.5 µM; in assay [5], 25.7 µM; in assay [6], 28.2 µM. Moreover, the TGI was 22.4 µM in assay [7] and 20.9 µM in assay [8].
Turning to `Cc1cn2c(/C=N/NC(=N)N)c(-c3ccccn3)nc2s1`, the concentration for 50% growth inhibition (GI50) in assay [1] (Homo sapiens, renal) is 7.94 µM; with NSCLC, 10.2 µM; in assay [2], 3.63 µM; in assay [3], 17.4 µM; in [4] it was 7.94 µM; in [5] it was 9.77 µM. For the same compound, the 50% growth inhibitory concentration (GI50) in assay [6] is 8.13 µM; in [7] it was 8.91 µM; in assay [8], 8.13 µM. In addition, the TGI in the assay on NSCLC was 32.4 µM; in [3] it was 63.1 µM; in assay [4] it was 39.8 µM; in assay [5], 28.8 µM; in assay [6], 26.9 µM; in [7], 37.2 µM. Further, the TGI in assay [8] is 29.5 µM.
For `CCc1cn2c(/C=N/NC(=N)N)c(-c3cc([N+](=O)[O-])c(Cl)cc3Cl)nc2s1`, the GI50 in [1] (Homo sapiens, renal) is 1.51 µM; with NSCLC, 1.7 µM; in assay [2], 0.933 µM; in assay [3], 1.58 µM; in assay [4] it was 1.58 µM; in assay [5], 1.51 µM. In addition, the results for the concentration for 50% growth inhibition (GI50) in [6], in assay [7] and in assay [8] were 1.45 µM, 1.66 µM and 1.38 µM, respectively. For the same compound, the TGI is 3.16 µM in the assay with NSCLC; 3.24 µM in assay [2]; 3.09 µM in assay [3]; 3.09 µM in assay [4]; 2.82 µM in assay [5]; 2.82 µM in assay [6]. The TGI was 4.27 µM in [7] and 2.95 µM in assay [8].
With `Cc1cn2c(/C=N/NC(=N)N)c(-c3cc([N+](=O)[O-])c(Cl)cc3Cl)nc2s1`, the GI50 in assay [1] (Homo sapiens, renal) is 2.09 µM; in the assay on NSCLC, 2.51 µM; in [2] it was 1.62 µM; in assay [3], 2.09 µM; in [5], 2.29 µM; in [6], 2.14 µM. The GI50 in assay [7] was 4.17 µM; in assay [8], 0.661 µM. Further, the LC50 in assay [1] (Homo sapiens, renal, read-out: Log LC50 (converted)) was 60.3 µM. Also, the TGI was 11.7 µM in [1] (Homo sapiens, renal); 19.5 µM in the assay with NSCLC; 19.5 µM in assay [3]; 2.34 µM in assay [4]; 49 µM in assay [8].
For the compound `N=C(N)N/N=C/c1c(-c2cccnc2)nc2sc(Cl)cn12`, the GI50 in assay [1] (Homo sapiens, renal) was 18.2 µM; in the assay with NSCLC, 20 µM; in assay [2] it was 13.8 µM; in assay [3], 15.5 µM; in assay [4], 15.1 µM; in assay [5], 18.2 µM. Moreover, the 50% growth inhibitory concentration (GI50) was 15.1 µM in assay [6], 16.6 µM in assay [7] and 8.51 µM in assay [8]. The TGI was 35.5 µM in assay [1] (Homo sapiens, renal); 41.7 µM in the assay on NSCLC; 42.7 µM in assay [2]; 36.3 µM in assay [3]; 28.2 µM in assay [4]; 36.3 µM in assay [5]. Further, the values for the TGI in assay [6], in assay [7] and in assay [8] were 31.6 µM, 46.8 µM and 21.9 µM, respectively.
With `N=C(N)N/N=C/c1c(-c2cc([N+](=O)[O-])c(Cl)cc2Cl)nc2n1CCS2`, the 50% growth inhibitory concentration (GI50) in [1] (Homo sapiens, renal) was 1.17 µM; with NSCLC it was 1.15 µM; in assay [2] it was 0.339 µM; in assay [3], 1.32 µM; in [4] it was 0.813 µM; in [5] it was 0.759 µM. The GI50 in assay [6] is 0.302 µM; in assay [7] it was 0.617 µM; in assay [8], 0.447 µM. The TGI in [1] (Homo sapiens, renal) was 2.88 µM; with NSCLC it was 2.57 µM; in assay [2] it was 3.16 µM; in assay [3], 2.82 µM; in assay [4], 3.09 µM; in [5], 2.51 µM. The TGI in assay [6] is 9.55 µM; in [7], 10.5 µM; in assay [8], 2.19 µM.
Regarding `N=C(N)N/N=C/c1c(-c2cc([N+](=O)[O-])c(Cl)cc2Cl)nc2sc(Cl)cn12`, the GI50 in [1] (Homo sapiens, renal) was 29.5 µM; in the assay with NSCLC, 22.9 µM; in assay [2], 3.55 µM; in assay [3], 19.5 µM; in assay [4], 19.1 µM; in assay [5], 11.2 µM. Further, the GI50 in assay [6] is 10.7 µM; in assay [7] it was 10.5 µM; in assay [8], 5.75 µM. The TGI is 81.3 µM in assay [1] (Homo sapiens, renal); 72.4 µM with NSCLC; 44.7 µM in [2]; 66.1 µM in [3]; 93.3 µM in assay [4]; 53.7 µM in [5]. The TGI is 64.6 µM in assay [6], 38.9 µM in assay [7] and 50.1 µM in assay [8].
